What is called IC50 is the concentration that inhibits the measured activity by half.

Structures are written as SMILES.

The subject of the assay is Thoracic aorta. Briefly: Vasodilatory activity in Wistar rat thoracic aorta assessed as reduction of norepinephrine hydrochloride-induced vasoconstriction. The format is functional, tissue-based. Summed up:
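Isolated rat aorta preparation with contractile response recorded. Compounds were dissolved in DMSO, with vehicle-only controls run at the same DMSO concentrations. Relaxation was plotted against compound concentration (mM) to give concentration–response curves, and IC50 was calculated by the best-fit line technique.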
Turning to `CCOc1nc(-c2ccccc2)cc(-c2ccccc2OCCOc2ccccc2-c2cc(-c3ccccc3)nc(OCC)c2C#N)c1C#N`, the IC50 is 862 µM. For `CCOc1nc(-c2ccc(Cl)cc2)cc(-c2ccccc2OCCOc2ccccc2-c2cc(-c3ccc(Cl)cc3)nc(OCC)c2C#N)c1C#N` the value was 622 µM; for `COc1nc(-c2ccc(C)cc2)cc(-c2ccccc2OCCOc2ccccc2-c2cc(-c3ccc(C)cc3)nc(OC)c2C#N)c1C#N`, 795 µM; for `CCOc1nc(-c2ccc(O)cc2)cc(-c2ccccc2OCCOc2ccccc2-c2cc(-c3ccc(O)cc3)nc(OCC)c2C#N)c1C#N`, 970 µM. For `CCOc1nc(-c2ccc(F)cc2)cc(-c2ccccc2OCCOc2ccccc2-c2cc(-c3ccc(F)cc3)nc(OCC)c2C#N)c1C#N` the value was 470 µM. For `COc1ccc(-c2cc(-c3ccccc3OCCOc3ccccc3-c3cc(-c4ccc(OC)cc4)nc(OC)c3C#N)c(C#N)c(OC)n2)cc1` the value was 890 µM; for `COc1nc(-c2ccccc2)cc(-c2ccccc2OCCOc2ccccc2-c2cc(-c3ccccc3)nc(OC)c2C#N)c1C#N`, 1050 µM; for `COc1nc(-c2ccc(Cl)cc2)cc(-c2ccccc2OCCOc2ccccc2-c2cc(-c3ccc(Cl)cc3)nc(OC)c2C#N)c1C#N`, 665 µM. Consider `CCOc1nc(-c2ccc(OC)cc2)cc(-c2ccccc2OCCOc2ccccc2-c2cc(-c3ccc(OC)cc3)nc(OCC)c2C#N)c1C#N`, for which the IC50 stood at 696 µM. For `COc1nc(-c2ccc(F)cc2)cc(-c2ccccc2OCCOc2ccccc2-c2cc(-c3ccc(F)cc3)nc(OC)c2C#N)c1C#N` the value was 517 µM; for `CCOc1nc(-c2cccs2)cc(-c2ccccc2OCCOc2ccccc2-c2cc(-c3cccs3)nc(OCC)c2C#N)c1C#N`, 865 µM. For `COc1nc(-c2cccs2)cc(-c2ccccc2OCCOc2ccccc2-c2cc(-c3cccs3)nc(OC)c2C#N)c1C#N` the value was 1270 µM.

The values above are taken from ChEMBL document CHEMBL1275311, “Synthesis and vasodilation activity of some novel bis(3-pyridinecarbonitrile) derivatives” (Eur J Med Chem, 2010).
